In ChEMBL document CHEMBL1777744, “Synthesis and anti-tumor activity of novel ethyl 3-aryl-4-oxo-3,3a,4,6-tetrahydro-1H-furo[3,4-c]pyran-3a-carboxylates” (Bioorg Med Chem Lett, 2011):

What was measured:
Format in all cases: functional, cell-based
A549 = assay: Cytotoxicity against human A549 cells by MTT assay
How it was run: (§1)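 Colorimetric MTT assay, run as quintuplicate dose-response tests. Cytotoxic effect was plotted against log10 of drug concentration for each cell line. IC50 is the concentration that reduced the optical density of treated cells by 50% relative to untreated cells. 5-fluorouracil served as control.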

[1] = Cytotoxicity against human QGY cells by MTT assay; how it was run: as §1
HeLa = assay: Cytotoxicity against human HeLa cells by MTT assay; how it was run: as §1

SMILES	IC50 (A549)	IC50 [1]	IC50 (HeLa)
O=c1[nH]cc(F)c(=O)[nH]1 [FLUOROURACIL]	5.6 µM	14.1 µM	16.1 µM
CCOC(=O)C12C(=O)OCC=C1COC2c1ccc(Br)cc1 (centres undefined)	> 1000 µM	> 1000 µM	48.7 µM
CCOC(=O)C12C(=O)OCC=C1COC2c1ccccc1 (centres undefined)	> 1000 µM	> 1000 µM	12.8 µM
CCOC(=O)C12C(=O)OCC=C1COC2c1ccc(Cl)cc1 (centres undefined)	> 1000 µM	> 1000 µM	118 µM
CCOC(=O)C12C(=O)OCC=C1COC2c1ccco1 (centres undefined)	> 1000 µM	> 1000 µM	28.3 µM
CCOC(=O)C12C(=O)OCC=C1COC2c1cccc(Cl)c1 (centres undefined)	28.4 µM	> 1000 µM	> 1000 µM
CCOC(=O)C12C(=O)OCC=C1COC2c1ccc(N(C)C)cc1 (centres undefined)	89.6 µM	> 1000 µM	23.4 µM
CCOC(=O)C12C(=O)OCC=C1COC2c1ccc(OC)c(OC)c1 (centres undefined)	> 1000 µM	> 1000 µM	10 µM
CCOC(=O)C12C(=O)OCC=C1COC2c1ccc([N+](=O)[O-])cc1 (centres undefined)	36.8 µM	> 1000 µM	53.4 µM
CCOC(=O)C12C(=O)OCC=C1COC2c1ccccc1F (centres undefined)	> 1000 µM	> 1000 µM	22.1 µM
CCOC(=O)C12C(=O)OCC=C1COC2c1cc(OC)c(OC)c(OC)c1 (centres undefined)	13.3 µM	> 1000 µM	5.4 µM
CCOC(=O)C12C(=O)OCC=C1COC2c1ccc(OC)cc1 (centres undefined)	9.3 µM	> 1000 µM	18.3 µM
CCOC(=O)C12C(=O)OCC=C1COC2c1ccc(Cl)c(Cl)c1 (centres undefined)	> 1000 µM	> 1000 µM	72.4 µM
CCOC(=O)C12C(=O)OCC=C1COC2c1cc(OC)cc(OC)c1 (centres undefined)	> 1000 µM	> 1000 µM	16 µM
CCOC(=O)C12C(=O)OCC=C1COC2c1ccc(C(C)(C)C)cc1 (centres undefined)	> 1000 µM	> 1000 µM	25.4 µM
CCOC(=O)C12C(=O)OCC=C1COC2c1cccs1 (centres undefined)	> 1000 µM	> 1000 µM	30.4 µM
CCOC(=O)C12C(=O)OCC=C1COC2c1ccccn1 (centres undefined)	> 1000 µM	> 1000 µM	20.7 µM
CCOC(=O)C12C(=O)OCC=C1COC2c1ccc(F)cc1 (centres undefined)	> 1000 µM	> 1000 µM	22.9 µM
